Experiment [1] is described as follows: Displacement of [3H]AMPA from AMPA receptor in rat brain membrane. It counts as cell membranes. The gist of the method:
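Rat cortical synaptosomal membranes, competition with 5 nM [3H]AMPA (55.5 Ci/mmol). IC50 given as the antilog of the mean log value from three individual experiments.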

Experiment [2] in a line: Displacement of [3H]KA from kainate receptor in rat brain membrane. In kind it is cell membranes. The method in brief: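 Rat cortical synaptosomal membranes, competition with 5 nM [3H]KA (58.0 Ci/mmol). IC50 given as the antilog of the mean log value from three individual experiments.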
Background: Displacement assays read how much labelled ligand stays bound in the presence of the test substance.

For experiment [3], the target named is Glutamate NMDA receptor. The experiment can be described thus: Displacement of [3H]CGP39653 from NMDA receptor in rat brain membrane. In kind it is cell membranes.
Experiment [4] concerns the target T1, Glutamate receptor 1 (Rattus norvegicus, UniProt P19490). The experiment can be described thus: Displacement of [3H[AMPA from rat recombinant GluA1o expressed in […] cells. In kind it is cell-based. The method in brief:
(§1)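 Competition binding to membranes from Sf9 cells infected with recombinant baculovirus encoding rat flop GluA subunits. Radioligand 2-5 nM (RS)-[3H]AMPA, 12-16 ligand concentrations. At least three experiments, each in triplicate, reported as Ki mean ± SEM.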

For experiment [5], the target named is T2, Glutamate receptor 3 (Rattus norvegicus, UniProt P19492). Description: Displacement of [3H[AMPA from rat recombinant GluA3o expressed in […] cells. In kind it is cell-based. The gist of the method:
as §1

Experiment [6] deals with T3, Glutamate receptor 4 (Rattus norvegicus, UniProt P19493). Description: Displacement of [3H[AMPA from rat recombinant GluA4o expressed in […] cells. It counts as cell-based. The method in brief: as §1
T3 sequence (P19493 whole entry): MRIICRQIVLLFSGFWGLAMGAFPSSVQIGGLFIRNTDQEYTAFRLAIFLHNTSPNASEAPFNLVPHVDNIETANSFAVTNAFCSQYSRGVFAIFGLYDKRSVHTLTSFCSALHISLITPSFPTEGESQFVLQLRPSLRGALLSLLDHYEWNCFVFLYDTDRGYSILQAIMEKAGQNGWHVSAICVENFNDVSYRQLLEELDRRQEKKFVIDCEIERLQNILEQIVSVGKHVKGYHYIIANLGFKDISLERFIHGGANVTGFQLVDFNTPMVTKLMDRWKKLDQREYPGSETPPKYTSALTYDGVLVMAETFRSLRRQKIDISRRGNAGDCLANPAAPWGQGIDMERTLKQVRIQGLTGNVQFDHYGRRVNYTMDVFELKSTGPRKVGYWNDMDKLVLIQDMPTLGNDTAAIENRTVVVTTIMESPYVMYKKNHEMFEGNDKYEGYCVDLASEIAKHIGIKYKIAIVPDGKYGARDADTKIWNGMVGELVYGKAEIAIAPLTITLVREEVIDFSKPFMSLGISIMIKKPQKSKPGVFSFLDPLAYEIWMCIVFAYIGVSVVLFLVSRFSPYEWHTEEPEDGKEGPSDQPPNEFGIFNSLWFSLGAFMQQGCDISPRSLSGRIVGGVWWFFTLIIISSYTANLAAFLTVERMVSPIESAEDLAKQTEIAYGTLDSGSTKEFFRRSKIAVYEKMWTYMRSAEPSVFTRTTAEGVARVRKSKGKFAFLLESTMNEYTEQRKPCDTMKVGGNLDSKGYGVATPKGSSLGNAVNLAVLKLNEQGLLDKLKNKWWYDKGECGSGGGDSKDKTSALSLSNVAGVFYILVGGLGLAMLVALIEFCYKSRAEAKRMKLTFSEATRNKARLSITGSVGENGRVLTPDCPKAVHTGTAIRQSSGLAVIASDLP
Experiment [7] has as its target Glutamate receptor ionotropic, kainate 1 (Rattus norvegicus, UniProt P22756). Description: Displacement of [3H[SYM2081 from rat recombinant GluK1(Q)1b expressed in […] cells. It counts as cell-based.
Experiment [8] addresses Glutamate receptor ionotropic, kainate 2 (Rattus norvegicus, UniProt P42260). The experiment can be described thus: Displacement of [3H[SYM2081 from rat recombinant GluK2(VCR)a expressed in […] cells. In kind it is cell-based. The gist of the method:
(§2)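 Competition binding to membranes from Sf9 cells infected with recombinant baculovirus encoding rat GluK subunits. Radioligand 1-5 nM [3H]SYM2081 (47.9 Ci/mmol), 12-16 ligand concentrations. At least three experiments, each in triplicate, reported as Ki mean ± SEM.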

The target in experiment [9] is T4, Glutamate receptor 2 (Rattus norvegicus, UniProt P19491). Description: Agonist activity at rat recombinant GluA2(Q)i expressed in Xenopus laevis oocytes by two-electrode voltage clamp assay. In kind it is functional, cell-based, Oocyte. The method in brief: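 Homomeric rat GluA2(Q) flip receptors expressed in Xenopus laevis oocytes and recorded by two-electrode voltage clamp. Agonist-evoked currents were normalised to the maximum response in each oocyte. EC50 was obtained by fitting the concentration-response data to a logistic equation giving Imax and the Hill coefficient.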
T4 sequence (P19491 whole entry): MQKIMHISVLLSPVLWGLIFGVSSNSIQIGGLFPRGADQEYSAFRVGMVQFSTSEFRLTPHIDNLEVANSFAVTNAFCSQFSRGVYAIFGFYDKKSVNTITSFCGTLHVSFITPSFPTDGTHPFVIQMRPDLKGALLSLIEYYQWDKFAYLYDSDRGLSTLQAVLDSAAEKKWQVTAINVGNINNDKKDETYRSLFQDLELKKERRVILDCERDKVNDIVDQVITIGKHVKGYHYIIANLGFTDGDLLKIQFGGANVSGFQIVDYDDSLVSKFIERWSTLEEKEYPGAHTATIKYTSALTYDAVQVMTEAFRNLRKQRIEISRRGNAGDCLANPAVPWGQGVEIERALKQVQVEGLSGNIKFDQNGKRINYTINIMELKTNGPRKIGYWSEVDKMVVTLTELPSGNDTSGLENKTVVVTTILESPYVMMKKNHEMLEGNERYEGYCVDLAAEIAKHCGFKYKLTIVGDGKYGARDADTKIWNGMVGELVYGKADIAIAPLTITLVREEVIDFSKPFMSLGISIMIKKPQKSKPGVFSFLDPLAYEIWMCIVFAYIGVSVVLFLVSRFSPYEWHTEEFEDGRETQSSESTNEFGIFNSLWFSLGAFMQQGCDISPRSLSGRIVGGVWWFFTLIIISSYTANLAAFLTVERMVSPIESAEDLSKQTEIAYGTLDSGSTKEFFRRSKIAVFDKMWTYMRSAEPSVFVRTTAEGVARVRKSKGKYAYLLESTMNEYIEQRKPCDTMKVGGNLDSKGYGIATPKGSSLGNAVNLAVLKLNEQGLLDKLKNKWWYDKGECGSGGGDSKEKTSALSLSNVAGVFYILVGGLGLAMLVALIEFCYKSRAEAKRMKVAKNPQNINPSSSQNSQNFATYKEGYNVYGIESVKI
A general note: In two-electrode clamp one electrode senses voltage and the other passes current.

Experiment [10] has as its target Glutamate receptor ionotropic, kainate 3 (Rattus norvegicus, UniProt P42264). Description: Displacement of [3H[SYM2081 from rat recombinant GluK3a expressed in […] cells. In kind it is cell-based. The method in brief:
as §2

The target in experiment [11] is T1, Glutamate receptor 1. Description: Agonist activity at rat recombinant GluA1i expressed in Xenopus laevis oocytes by two-electrode voltage clamp assay. In kind it is functional, cell-based, Oocyte. The gist of the method: (§3)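 Rat homomeric flip-isoform GluA subunits expressed in Xenopus laevis oocytes, measured by two-electrode voltage clamp. Highest concentration tested 3 mM. Responses normalized to the maximum response in each oocyte. Three to five experiments per receptor, each in duplicate. EC50 obtained by fitting I = Imax/(1 + (10^logEC50/10^log[A])^nH), giving Imax and Hill coefficient.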

Experiment [12] addresses T2, Glutamate receptor 3. Description: Agonist activity at rat recombinant GluA3i expressed in Xenopus laevis oocytes by two-electrode voltage clamp assay. It counts as functional, cell-based, Oocyte. The method in brief: as §3
For experiment [13], the target named is T3, Glutamate receptor 4. The experiment can be described thus: Agonist activity at rat recombinant GluA4i expressed in Xenopus laevis oocytes by two-electrode voltage clamp assay. In kind it is functional, cell-based, Oocyte. The gist of the method: as §3
The target in experiment [14] is Glutamate receptor 2 (Homo sapiens, UniProt P42262). The experiment can be described thus: Displacement of [3H]AMPA from GluA2-S1S2 receptor.
Sequence of Glutamate receptor 2 (Homo sapiens, UniProt P42262) (P42262 whole entry): as the sequence (P19491 whole entry) above, with T191M, A291T, G764R, P852A counted along it
For experiment [15], the target named is T4, Glutamate receptor 2. Description: Displacement of [3H[AMPA from rat recombinant GluA2(R)o expressed in […] cells. It counts as cell-based.

IC50, Ki and EC50 data for six compounds are collected here from ChEMBL document CHEMBL1629540 (J Med Chem, 2010).

The IC50 is the concentration at which inhibition is half-maximal. High values mean weaker potency in that assay, low ones greater potency in that assay. What is called Ki is a dissociation constant, usually derived from enzyme kinetics or from competition with a known ligand. In general, EC50 refers to the concentration giving half of the maximal effect.

Structures are written as SMILES.

Sequence of Glutamate receptor ionotropic, kainate 2 (P42260 whole entry): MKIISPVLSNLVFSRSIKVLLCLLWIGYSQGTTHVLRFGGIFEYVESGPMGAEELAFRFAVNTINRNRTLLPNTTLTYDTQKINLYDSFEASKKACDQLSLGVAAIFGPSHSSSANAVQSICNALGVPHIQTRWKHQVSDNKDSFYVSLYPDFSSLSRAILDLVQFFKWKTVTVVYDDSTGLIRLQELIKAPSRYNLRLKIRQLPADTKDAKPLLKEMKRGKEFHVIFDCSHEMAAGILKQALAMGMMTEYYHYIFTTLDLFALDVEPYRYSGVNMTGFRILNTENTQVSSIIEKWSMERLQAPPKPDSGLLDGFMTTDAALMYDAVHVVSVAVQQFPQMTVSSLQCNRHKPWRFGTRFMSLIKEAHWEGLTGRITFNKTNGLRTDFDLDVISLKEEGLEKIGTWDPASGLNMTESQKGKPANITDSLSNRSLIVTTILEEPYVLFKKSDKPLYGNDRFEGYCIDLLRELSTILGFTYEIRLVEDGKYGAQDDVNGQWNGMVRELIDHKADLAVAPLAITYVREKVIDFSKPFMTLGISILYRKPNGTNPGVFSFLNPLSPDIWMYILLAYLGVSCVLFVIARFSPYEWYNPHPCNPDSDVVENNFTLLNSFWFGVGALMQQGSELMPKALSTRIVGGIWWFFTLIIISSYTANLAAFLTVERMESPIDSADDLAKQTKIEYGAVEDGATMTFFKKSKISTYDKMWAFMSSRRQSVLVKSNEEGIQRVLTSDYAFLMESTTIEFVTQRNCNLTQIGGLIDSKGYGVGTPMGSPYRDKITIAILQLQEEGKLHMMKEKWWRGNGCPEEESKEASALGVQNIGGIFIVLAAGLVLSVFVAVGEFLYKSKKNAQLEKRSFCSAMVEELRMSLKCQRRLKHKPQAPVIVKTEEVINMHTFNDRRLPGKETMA
Sequence of Glutamate receptor ionotropic, kainate 3 (P42264 whole entry): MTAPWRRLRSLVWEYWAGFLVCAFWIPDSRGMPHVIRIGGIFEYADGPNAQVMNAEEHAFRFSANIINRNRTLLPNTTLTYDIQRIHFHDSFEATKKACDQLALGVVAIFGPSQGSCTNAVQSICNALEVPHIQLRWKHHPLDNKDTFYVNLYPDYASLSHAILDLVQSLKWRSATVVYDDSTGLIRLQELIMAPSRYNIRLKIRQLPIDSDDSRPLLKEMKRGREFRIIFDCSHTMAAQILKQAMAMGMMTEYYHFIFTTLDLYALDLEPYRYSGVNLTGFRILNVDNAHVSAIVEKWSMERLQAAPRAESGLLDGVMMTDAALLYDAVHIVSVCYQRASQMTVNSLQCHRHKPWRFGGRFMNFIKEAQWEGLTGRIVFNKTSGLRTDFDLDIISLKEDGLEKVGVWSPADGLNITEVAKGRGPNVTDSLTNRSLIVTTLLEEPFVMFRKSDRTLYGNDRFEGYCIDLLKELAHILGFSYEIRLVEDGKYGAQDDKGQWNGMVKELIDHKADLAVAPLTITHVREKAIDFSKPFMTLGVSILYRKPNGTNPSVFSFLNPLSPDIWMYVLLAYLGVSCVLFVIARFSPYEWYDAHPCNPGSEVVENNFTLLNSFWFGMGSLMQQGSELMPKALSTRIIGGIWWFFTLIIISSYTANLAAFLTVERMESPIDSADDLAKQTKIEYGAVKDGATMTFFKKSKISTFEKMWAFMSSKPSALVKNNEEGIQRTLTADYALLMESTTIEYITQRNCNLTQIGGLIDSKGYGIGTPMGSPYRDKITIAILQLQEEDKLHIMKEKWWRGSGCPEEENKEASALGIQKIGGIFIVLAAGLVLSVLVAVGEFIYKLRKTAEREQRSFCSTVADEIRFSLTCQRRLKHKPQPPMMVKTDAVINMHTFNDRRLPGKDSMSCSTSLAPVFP
Sequence of Glutamate receptor ionotropic, kainate 1 (P22756 whole entry): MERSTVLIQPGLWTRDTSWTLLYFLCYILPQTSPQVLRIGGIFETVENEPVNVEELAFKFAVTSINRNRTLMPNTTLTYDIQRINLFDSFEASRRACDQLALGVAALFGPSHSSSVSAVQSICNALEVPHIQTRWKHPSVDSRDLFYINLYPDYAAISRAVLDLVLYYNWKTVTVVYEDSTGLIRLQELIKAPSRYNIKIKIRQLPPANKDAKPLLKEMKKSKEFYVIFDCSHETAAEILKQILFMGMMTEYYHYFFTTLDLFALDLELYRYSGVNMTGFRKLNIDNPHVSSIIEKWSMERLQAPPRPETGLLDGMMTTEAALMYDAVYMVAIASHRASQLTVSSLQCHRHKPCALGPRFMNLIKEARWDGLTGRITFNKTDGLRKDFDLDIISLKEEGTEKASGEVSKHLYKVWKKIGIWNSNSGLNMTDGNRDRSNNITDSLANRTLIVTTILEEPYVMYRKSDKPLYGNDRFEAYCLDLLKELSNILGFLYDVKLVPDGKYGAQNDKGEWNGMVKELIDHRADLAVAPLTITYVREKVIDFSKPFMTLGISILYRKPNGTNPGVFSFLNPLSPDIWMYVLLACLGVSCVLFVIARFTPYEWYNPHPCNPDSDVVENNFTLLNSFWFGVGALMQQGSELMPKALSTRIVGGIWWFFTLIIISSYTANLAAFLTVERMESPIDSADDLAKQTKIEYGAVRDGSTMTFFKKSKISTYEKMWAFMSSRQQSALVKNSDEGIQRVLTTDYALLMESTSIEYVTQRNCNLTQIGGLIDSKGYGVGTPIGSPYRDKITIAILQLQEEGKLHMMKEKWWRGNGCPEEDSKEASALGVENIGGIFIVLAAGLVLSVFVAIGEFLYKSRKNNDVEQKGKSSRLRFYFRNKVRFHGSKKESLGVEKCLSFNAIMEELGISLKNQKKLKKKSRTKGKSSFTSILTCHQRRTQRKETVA

On to `O=C(O)[C@H]1Cc2c(O)noc2CN1`, for which the IC50 in [1] was 0.47 µM; in experiment [2] it was greater than 100 µM. The Ki in experiment [3] is greater than 100 µM; in experiment [4], 0.36 µM; in experiment [5] it was 0.84 µM; in experiment [6] it was 0.64 µM; in experiment [7], 10.1 µM; in experiment [8] it was greater than 100 µM. Besides, in experiment [9], the EC50 came to 22.3 µM.

Turning to `O=C(O)C1NCCc2c1o[nH]c2=O` (racemic), the IC50 is 0.37 µM in experiment [1] and greater than 100 µM in experiment [2]. Also, the Ki was greater than 100 µM in experiment [3]; 0.18 µM in experiment [4]; 4.52 µM in experiment [5]; 13.5 µM in [6]; 4.48 µM in experiment [7]; greater than 100 µM in [8]. Moreover, the Ki in experiment [10] was 29.8 µM; in [14], 0.108 µM. The EC50 is 82.8 µM in experiment [11], 34.6 µM in experiment [9], 637 µM in experiment [12] and greater than 1000 µM in experiment [13].

On to `O=C(O)C1Cc2c(O)noc2CN1` (racemic), for which the Ki is 54 µM in experiment [10] and 0.494 µM in experiment [14].

`NC(Cc1onc(O)c1Cl)C(=O)O` (racemic): the IC50 in [1] is 0.22 µM; in experiment [2] it was greater than 100 µM. Besides, the Ki stood at 18 µM in experiment [3]; 0.13 µM in [4]; 0.37 µM in experiment [15]; 27.5 µM in experiment [5]; 11.9 µM in experiment [6]; 6.8 µM in experiment [7]. In addition, the inhibition constant Ki in experiment [8] is greater than 100 µM; in [10], 90.5 µM. Besides, in experiment [11], the EC50 was 4.7 µM.

For the compound `Cc1onc(O)c1C[C@H](N)C(=O)O` [(S)-AMPA], the Ki in experiment [8] was greater than 1000 µM; in [10], 42.7 µM.

Take `N[C@H](C(=O)O)c1cc(O)no1` [IBOTENIC ACID]: the IC50 was greater than 100 µM in [1] and 22 µM in [2]. Moreover, the Ki in [4] was greater than 100 µM; in experiment [15] it was greater than 100 µM; in [5], greater than 100 µM; in [6], greater than 100 µM; in experiment [7], 2.43 µM; in experiment [8], 3.23 µM. The Ki in experiment [10] was found to be 1.74 µM.
